Assay outcomes as filed in PubChem BioAssay.
A selection: hits, their analogues and other compounds. The true share with any hit is near 1.2%.
CSN deneddyl inh – inhibitors of CSN-mediated cullin deneddylation, primary screen, biochemical, fluorescence polarization, uHTS | COP9 signalosome complex subunit 5 (Homo sapiens), Q92905 | hit rate 0.38% among 360,000 | inhibition, % at 12.5 µM | Purified CSN, SCF-Nedd8-OG deneddylation;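 active = pattern-corrected inhibition above about 35%, with an unprinted fluorescence ratio check between 0.5 and 1.5, limit read from the data, passing the limit was not always enough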;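 also: 0% = enzyme with substrate and 100% = substrate without enzyme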
Target sequence (Q92905 whole entry, looked up, one chain of several): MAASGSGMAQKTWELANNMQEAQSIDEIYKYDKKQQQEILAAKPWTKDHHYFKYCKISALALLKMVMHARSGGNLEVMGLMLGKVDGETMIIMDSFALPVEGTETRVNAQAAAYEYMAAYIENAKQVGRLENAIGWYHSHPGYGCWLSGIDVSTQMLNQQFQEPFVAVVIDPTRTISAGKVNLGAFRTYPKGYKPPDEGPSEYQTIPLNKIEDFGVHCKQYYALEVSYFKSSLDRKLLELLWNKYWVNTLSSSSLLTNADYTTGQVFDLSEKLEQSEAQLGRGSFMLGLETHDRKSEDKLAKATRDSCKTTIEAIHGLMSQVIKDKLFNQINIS
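Assay system: purified human Csn5 enzyme expressed in HEK293T cells; measure: % inhibition; also added: SCFSkp2-Nedd8OG substrate at 10 nM final; technique: fluorescence polarization; times: reaction 90 min, room temperature; medium: Tris buffer pH 7.5, NaCl, DTT, Tween-20, trehalose, ovalbumin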
HNF4A DNA FP – change in binding of human HNF4A to DNA, primary screen, biochemical, fluorescence polarization, FITC-DNA. 1 h. Hepatocyte nuclear factor 4-alpha (Homo sapiens), P41235. activity change, % at 10 µM. hit rate 0.3% among 360,000; in the data active = activity change above about 30%, passing the limit was not always enough
Rtt109 Vps75 – inhibitors of C. albicans Rtt109/Vps75 HAT, primary screen, biochemical, ThioGlo CoA-SH fluorescence, plate reader. Histone acetyltransferase RTT109 (Candida albicans (strain SC5314 / ATCC MYA-2876)), …. AID 540336, 2011. inhibition, % at 34.9 µM. purified Rtt109/Vps75, 4 h. hit rate 0.16% among 330,000;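 active = inhibition of at least 50% in every replicate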
TPT1 inhibitor – Candida albicans TPT1 enzyme inhibitors, primary screen, biochemical, fluorescence polarization; recombinant caTPT1, FP RNA substrate dephosphorylation; inhibition, % at 5 µM; AID 1962, 2009; tRNA 2'-phosphotransferase TPT1 (Candida albicans SC5314); hit rate 0.81% among 300,000;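 active = inhibition above the mean of all tested compounds plus 3 SD, set per screening campaign, cut at about 24% in these data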;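 also: plate controls were DMSO alone for no effect and ferristatin control at 100 nM for full effect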
caTPT1 confirm – Candida albicans TPT1 inhibitors, confirmation, biochemical, fluorescence polarization, triplicate | shares compounds with TPT1 inhibitor | recombinant caTPT1, RNase T1 coupled | inhibition, % at 5 µM | hit rate 74% among 2,400 | AID 2149, 2009;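 active = inhibition above the primary screen limit, the mean inhibition of all tested compounds plus 3 SD, cut at about 25% in these data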
RNase T1 inh – RNase T1 inhibitors, counter-screen for TPT1 inhibitor project, biochemical, fluorescence polarization; shares compounds with TPT1 inhibitor; RNase T1 cleavage, 1536-well; inhibition, % at 5 µM; hit rate 83% among 2,400;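 active = inhibition above the solvent-only control well mean plus 3 SD, limit set per screening run, cut at about 23% in these data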;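 also: plate controls were DMSO wells with enzyme for no effect and wells without RNase T1 for full effect; inhibitors block cleavage so intact labeled substrate keeps polarization high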
Target sequence (P00651 whole entry, looked up): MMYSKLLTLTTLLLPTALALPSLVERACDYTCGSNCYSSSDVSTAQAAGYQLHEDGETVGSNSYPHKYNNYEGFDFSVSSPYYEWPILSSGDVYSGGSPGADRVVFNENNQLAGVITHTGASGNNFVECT
CSN deneddyl val – Csn5 deneddylation inhibitors, confirmation, biochemical, fluorescence polarization, single concentration, SCF-Nedd8OG substrate | Csn5 deneddylation of SCF-Nedd8OG, 90 min | hit rate 62% among 540 | shares compounds with CSN deneddyl inh | inhibition, % at 16.6 µM; in the data active = inhibition above about 50%;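 also: 0% = DMSO with enzyme and 100% = no enzyme wells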
MMP2 cntr CSN – MMP-2 protease inhibition counter-screen, confirmation, counter-screen for CSN deneddylation inhibitor project, biochemical, fluorescence, single concentration; shares compounds with CSN deneddyl inh; recombinant MMP-2, FRET substrate fluorescence, 60 min; inhibition, % at 16.6 µM; hit rate 33% among 540;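 active = corrected plate-normalized z-score of 5 or more, or -5 or less, or inhibition of 15% or more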;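 also: plate controls were DMSO wells with enzyme for no effect and buffer wells lacking MMP-2 for full effect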
Thrombin counter – counter-screen for CSN deneddylation inhibitors: bovine thrombin inhibition; shares compounds with CSN deneddyl inh; bovine thrombin cleavage of Ub4-pepOG, fluorescence polarization; inhibition, % at 16.6 µM; hit rate 49% among 540; AID 720656;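 active = inhibition at or above a set limit, with a fluorescence interference ratio between 0.5 and a set maximum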
HNF4a DNA conf – change in HNF4A binding to DNA, retest, confirmation, biochemical, fluorescence polarization, FITC-DNA | hit rate 99% among 210 | 1 h | activity change, % at 12.5 µM | shares compounds with HNF4A DNA FP; call rule not given here
* = called active by the depositor; · = no result given; ! = a repeat was not active.

SMILES	CSN deneddyl inh	HNF4A DNA FP	Rtt109 Vps75	TPT1 inhibitor	caTPT1 confirm	RNase T1 inh	CSN deneddyl val	MMP2 cntr CSN	Thrombin counter	others
Cc1cc(N(CCCl)CCCl)ccc1C=Cc1ccncn1	40.7*	66.7*	-4.3	·	·	·	53.3*	-22.8	36.9*
Clc1cccc(N2Cc3cc(-c4ccccc4)ccc3-n3nncc3C2)c1	69.0*	-3.6	·	·	·	·	66.1*	13.7	24.7*
COc1ccc2[nH]c3c(c2c1)CCNC3C (centres undefined)	-3.6	2.8	-4.5	1.5	·	·	·	·	·
Cn1c(O)c(/C=N/N2CCOCC2)c(=O)n(-c2ccccc2)c1=S	0.7	3.8	3.5	3.0	·	·	·	·	·
O=c1[nH]c(=S)[nH]c(O)c1N=Nc1ccc2c(c1)OCO2	13.4	42.0*	-0.5	9.8	·	·	·	·	·	HNF4a DNA conf=45.7*
COc1ccc(N=Nc2c(O)[nH]c(=S)[nH]c2=O)cc1	57.9*	80.1*	-5.5	59.9*	54.6*	70.2*	·	·	·	HNF4a DNA conf=118.3*
C[C@@H](N)Cc1cnc[nH]1	-2.7	-1.1	-1.0	1.4	·	·	·	·	·
CC(=O)Nc1ccc(OC(=O)N(C)C)cc1	-4.5	0.1	-5.3	-2.9	·	·	·	·	·
O=C(N/N=C/C1C(=O)NC(=S)N(c2ccccc2)C1=O)c1cc(Br)c(O)c(Br)c1 (centres undefined)	-4.1	2.5	-4.9	7.5	·	·	·	·	·
Cc1cc(C)cc(N2C(=O)NC(=O)/C(=C\C=C\c3ccco3)C2=O)c1	58.9*	6.0	-2.6	46.8*	44.9*	61.6*	58.9*	5.9	24.2*
O=C1NC(=O)N(Cc2ccc(F)cc2)C(=O)/C1=C\C=C\c1ccco1	99.3*	30.2	-2.1	90.2*	48.3*	62.6*	72.5*	8.0	17.1*
O=c1c2ccccc2nc(/C=C/c2ccc([N+](=O)[O-])o2)n1-c1ccc(O)cc1	49.6*	177.2	-0.4	·	·	·	65.4*	-0.5	45.7*
CN(C)C1C(=O)C(C(N)=O)=C(O)C2(O)C(=O)C3=C(O)c4c(O)cccc4C(C)(O)C3CC12 (centres undefined)	16.6	-1.2	-1.8	-2.2	·	·	·	·	·
CCCCn1c(NS(=O)(=O)c2ccccc2)c(C(=O)OCC)c2nc3ccccc3nc21	62.6*	1.2	-3.7	2.2	·	·	103.0*	6.7	-32.0
CC(=NCCN1CCOCC1)c1c(O)n(C2CCCCC2)c(=O)[nH]c1=O	-3.7	-4.0	2.4	-2.2	·	·	·	·	·
Cn1cccc1/C=C1/C(=O)NC(=S)N(Cc2ccc(F)cc2)C1=O	8.2	-26.0	-1.3	18.4	·	·	·	·	·
O=C1NC(=O)N(Cc2ccccc2Cl)C(=O)/C1=C/N1CCOCC1	29.9	37.4*	3.0	39.9*	47.5*	60.4*	·	·	·	HNF4a DNA conf=53.9*
CCc1ccccc1N1C(=O)NC(=O)/C(=C\c2cc(C)n(C)c2C)C1=O	-5.2	2.3	7.4	3.2	·	·	·	·	·
Cn1ncnc2c(=O)n(C)c(=O)nc1-2	74.1*	111.7	18.2	3.1	·	·	-21.3	-6.8	-37.0
CN(C)[C@@H]1C(=O)C(C(N)=O)=C(O)[C@@]2(O)C(=O)C3=C(O)c4c(O)cccc4[C@@](C)(O)C3[C@H](O)C12 (some centres undefined)	36.6*!	-57.5	12.6	-31.4	·	·	88.8*	8.7	13.2
O=C1NC(=O)N(c2ccc3c(c2)OCO3)C(=O)/C1=C\c1ccc(N2CCCCC2)o1	88.8*	169.3	3.8	126.3*	147.6*	145.2*	138.1*	-26.2	54.0
CC(C)c1ccc(N2C(=O)NC(=O)/C(=C/C=C/c3ccco3)C2=O)cc1	135.4*	65.6*	-12.0	102.2*	69.6*	72.4*	0.0	2.0	51.5*
CCc1ccc(N2C(=O)NC(=O)/C(=C\C=C\c3ccco3)C2=O)cc1	86.0*	10.8	2.8	57.5*	51.1*	68.0*	40.7	3.0	11.1
CCCCN1C(=O)/C(=C/C=C/c2ccco2)C(=O)NC1=S	89.0*	37.6*	7.3	·	·	·	-60.0	-5.0	67.0*
O=C1c2ccccc2-n2nnnc2C2c3ccccc3-n3nncc3CN12 (centres undefined)	0.8	-2.6	·	·	·	·	·	·	·
SMILES	CSN deneddyl inh	HNF4A DNA FP	Rtt109 Vps75	TPT1 inhibitor	caTPT1 confirm	RNase T1 inh	CSN deneddyl val	MMP2 cntr CSN	Thrombin counter	others
COC(=O)C1=C(c2ccc(F)cc2OCc2ccccc2)C[C@@H]2CC[C@H]1N2C(=O)NCc1cc(C)oc1C(F)(F)F	-1.4	5.4	6.0	·	·	·	·	·	·
CC1=C(O)C(=O)C=C2C1=CC=C1C2(C)CCC2(C)C3CC(C)(C(=O)O)CCC3(C)CCC12C (centres undefined)	42.0*	-6.6	2.1	·	·	·	·	9.6	-1.0
O=c1[nH]c(O)c(Cc2ccc3c(c2)OCO3)c(=O)[nH]1	0.8	-1.4	-3.0	-3.6	·	·	·	·	·
COc1ccc2c3c([nH]c2c1)C(C)NCC3 (centres undefined)	31.4	42.3*	6.0	27.2*	2.1	5.8	·	·	·	HNF4a DNA conf=54.9*
Cc1ccc(Oc2cc(NN3CCCCC3)c([N+](=O)[O-])cc2[N+](=O)[O-])c([N+](=O)[O-])c1	0.1	-5.7	10.0	3.6	·	·	·	·	·
O=c1[nH]c2ccccc2n1C1CCN(C(c2cccs2)c2nnnn2-c2ccc3c(c2)OCCO3)CC1 (centres undefined)	1.7	0.8	·	·	·	·	·	·	·
CS(=O)(=O)c1ccc(C2=C(CNC(=O)c3nccs3)[C@H]3CC[C@@H](C2)N3Cc2ccco2)cc1	0.5	-3.7	·	·	·	·	·	·	·
CCc1ccccc1N1C(=O)/C(=C/c2ccc(N3CCN(C)CC3)o2)C(=O)NC1=S	128.4*	54.8*	-2.0	106.2*	142.3*	137.7*	11.6	-0.7	77.4*
CCOP(=O)(Nc1ccc2c(c1)C(=NNC(N)=S)c1ccccc1-2)OCC	-1.4	-3.8	13.2	·	·	·	·	·	·
O=c1c2ccccc2nc(/C=C/c2ccc(O)cc2)n1-c1ccccc1O	3.4	3.0	-1.4	6.2	·	·	·	·	·
O=C(c1ccccc1)C1NC1c1ccccc1 (centres undefined)	-2.9	-2.5	4.7	-3.2	·	·	·	·	·
